≈ marks a conversion by molar mass, not a printed value. Calls of active or inactive are those of the source. No cut-off for these calls is given here.
Legend:
[1] = target: T1, DNA polymerase III PolC-type (Staphylococcus aureus, UniProt P0C1P9); experiment: Inhibition of DNA polymerase3C from Staphylococcus aureus
T1 sequence (P0C1P9 whole entry): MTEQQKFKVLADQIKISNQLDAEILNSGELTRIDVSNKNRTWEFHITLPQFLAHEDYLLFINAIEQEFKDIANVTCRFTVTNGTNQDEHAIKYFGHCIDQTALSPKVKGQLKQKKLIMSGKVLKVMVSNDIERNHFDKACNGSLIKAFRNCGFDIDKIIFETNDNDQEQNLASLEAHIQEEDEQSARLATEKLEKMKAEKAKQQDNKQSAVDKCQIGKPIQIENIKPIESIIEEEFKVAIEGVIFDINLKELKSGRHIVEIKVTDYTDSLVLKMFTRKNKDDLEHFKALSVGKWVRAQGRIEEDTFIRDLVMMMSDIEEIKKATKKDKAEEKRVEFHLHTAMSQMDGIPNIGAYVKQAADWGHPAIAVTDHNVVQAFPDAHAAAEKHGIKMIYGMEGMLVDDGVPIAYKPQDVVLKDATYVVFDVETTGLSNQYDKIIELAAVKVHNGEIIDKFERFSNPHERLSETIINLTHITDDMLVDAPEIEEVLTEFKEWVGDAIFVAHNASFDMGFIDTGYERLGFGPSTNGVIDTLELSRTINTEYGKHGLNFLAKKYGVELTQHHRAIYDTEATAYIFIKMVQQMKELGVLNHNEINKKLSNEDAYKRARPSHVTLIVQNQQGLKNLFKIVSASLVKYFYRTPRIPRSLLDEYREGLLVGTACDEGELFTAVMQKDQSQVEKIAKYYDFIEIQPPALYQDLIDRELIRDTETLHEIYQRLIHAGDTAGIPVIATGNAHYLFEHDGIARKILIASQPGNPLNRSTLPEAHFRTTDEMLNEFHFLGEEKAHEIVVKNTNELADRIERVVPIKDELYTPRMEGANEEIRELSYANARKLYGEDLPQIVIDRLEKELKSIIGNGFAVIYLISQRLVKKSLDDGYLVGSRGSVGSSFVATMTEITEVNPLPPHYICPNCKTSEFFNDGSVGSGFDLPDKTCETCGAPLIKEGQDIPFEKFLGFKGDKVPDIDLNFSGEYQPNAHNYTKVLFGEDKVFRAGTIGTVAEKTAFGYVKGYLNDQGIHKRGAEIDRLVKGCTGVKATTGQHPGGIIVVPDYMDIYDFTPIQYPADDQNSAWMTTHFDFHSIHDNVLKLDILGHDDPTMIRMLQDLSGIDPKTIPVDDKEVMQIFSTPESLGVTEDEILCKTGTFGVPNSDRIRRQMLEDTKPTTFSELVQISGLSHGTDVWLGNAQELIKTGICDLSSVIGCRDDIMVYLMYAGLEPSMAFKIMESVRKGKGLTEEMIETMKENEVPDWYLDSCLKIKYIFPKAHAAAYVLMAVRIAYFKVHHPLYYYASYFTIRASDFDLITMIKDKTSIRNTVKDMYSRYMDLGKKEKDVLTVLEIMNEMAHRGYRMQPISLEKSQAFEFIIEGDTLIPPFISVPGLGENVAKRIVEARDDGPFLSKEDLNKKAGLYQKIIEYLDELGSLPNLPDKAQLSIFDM
Summary of the method: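 Purified PolC (125 ng) started the reaction with a double-stranded oligonucleotide substrate, dATP, dCTP, low dGTP and [³H]dTTP (1 Ci/mmol) in Tris-HCl pH 7.5 buffer with glycerol, EDTA, DTT, IgG and 8 mM MgCl₂. Incubation was 30 min at 37 °C, stopped with 20 mM EDTA, then spotted on DE81 filters, washed and counted by scintillation. IC50 came from a 12-point, roughly 2-fold serial dilution, run in triplicate.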

[2] = test system: HeLa; experiment: Cytotoxicity against HeLa cell line by MTS assay; type: functional, cell-based; details: Homo sapiens
Summary of the method: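 HeLa cells (2 × 10⁴/well) in DMEM with 1% bovine growth serum were exposed to compound at 100, 50, 25 and 12.5 for 18 h at 37 °C under 5% CO₂. Viability was read as MTS reduction to formazan, by absorbance at 490 nm.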

[3] = target: T2, DNA polymerase III PolC-type (Staphylococcus aureus) (UniProt P0C1P9); experiment: Inhibition of DNA polymerase3C from Staphylococcus aureus at 100 uM
T2 sequence (whole entry): T1 sequence (P0C1P9 whole entry)
Summary of the method: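 PolC oligonucleotide-primed incorporation of [³H]dTTP was run with 125 ng purified enzyme for 30 min at 37 °C. It was quenched with EDTA, filter-bound on DE81 and counted by liquid scintillation. Compounds were screened in triplicate at 10, 50 and 100.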

[4] = test system: Staphylococcus aureus; experiment: Antimicrobial activity against Staphylococcus aureus (RN4220); type: functional
[5] = test system: Hepatocyte; experiment: Cytotoxicity against human hepatocytes by measure of ATP production at 100 uM; type: functional, cell-based
Summary of the method: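 Cryopreserved primary human hepatocytes (1 × 10⁴/well) in Krebs–Henseleit buffer were incubated with compound at 100, 50, 25 and 12.5 for 2 h at 37 °C under 5% CO₂. ATP content was then measured by luminescence after adding luciferin and luciferase.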

[6] = test system: Staphylococcus aureus; experiment: Antimicrobial activity against Staphylococcus aureus (RN4220) in presence of 50% of human serum; type: functional
[7] = test system: Staphylococcus aureus; experiment: Inhibition of DNA replication utilizing Staphylococcus aureus replication proteins in presence of reduced dATP concentrations; type: functional, organism-based
Summary of the method: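 The replication assay used a singly primed circular ssM13 template copied by S. aureus PolC, with β clamp, δδ′/τ clamp loader and SSB. [³H]dTTP incorporation was measured in streptavidin-coated scintillation plates, with the dATP concentration reduced to sensitize the assay to dATP analogs.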

Row | SMILES | IC50 [1] [µM] | Activity [2] | inhibition [3] [%] | MIC ([4]; read-out: MIC) [µg/mL] | Activity [5] | MIC [6] [µg/mL] | IC50 [7] [µM] | MIC [4] [µg/mL]
1 | C=CCCc1c(O)nc(Nc2ccc3c(c2)CCC3)nc1O | 17.9 | Not toxic | 87 | 8 (≈ 26.9 µM) | – | – | – | –
2 | O=[N+]([O-])c1ccc(OCCCc2c(O)nc(Nc3ccc4c(c3)CCC4)nc2O)nc1 | 5.1 | Not toxic | 85 | 64 (≈ 151 µM) | – | – | – | –
3 | COc1cc(OCCCc2c(O)nc(Nc3ccc4c(c3)CCC4)nc2O)ccc1[N+](=O)[O-] | – | Not toxic | 72 | 8 (≈ 17.7 µM) | – | – | – | –
4 | COc1cc(C#N)ccc1OCCCc1c(O)nc(Nc2ccc3c(c2)CCC3)nc1O | 3 | Not toxic | 95 | 16 (≈ 37 µM) | inactive | – | – | –
5 | C=CCc1c(O)nc(Nc2ccc3c(c2)CCC3)nc1O | – | Not toxic | 65 | 16 (≈ 56.5 µM) | inactive | > 128 | – | –
6 | Nc1ccc(OCCCc2c(O)nc(Nc3ccc4c(c3)CCC4)[nH]c2=O)cc1 | 9 | – | – | – | – | – | – | –
7 | NCCCc1c(O)nc(Nc2ccc3c(c2)CCC3)nc1O | – | Not toxic | 40 | > 128 | – | – | – | –
8 | Nc1nc(Nc2ccc3c(c2)CCC3)nc(O)c1CCCc1ccccc1 | – | Not toxic | -0 | > 128 | – | > 128 | > 100 | –
9 | C=CCc1c(N)nc(Nc2ccc(C)c(CC)c2)[nH]c1=O | 164 | – | – | – | – | – | – | –
10 | OCCCc1c(O)nc(Nc2ccc3c(c2)CCC3)nc1O | – | Not toxic | 74 | 128 (≈ 425 µM) | – | – | – | –
11 | CCc1cc(Nc2nc(N)cc(O)n2)ccc1C | 104 | Not toxic | 36 | – | – | 32 | 28 | 16 (≈ 65.5 µM)
12 | C=CCCCc1c(O)nc(Nc2ccc3c(c2)CCC3)nc1O | – | Not toxic | 89 | 16 (≈ 51.4 µM) | – | – | – | –
13 | Oc1nc(Nc2ccc3c(c2)CCC3)nc(Cl)c1CCCc1ccccc1 | – | Not toxic | 46 | 16 (≈ 42.1 µM) | – | > 128 | – | –
14 | O=c1[nH]c(Nc2ccc3c(c2)CCC3)nc(O)c1CCCOc1ccc([N+](=O)[O-])cc1 | 2.6 | – | – | – | – | – | – | –
15 | O=C(O)c1ccc(OCCCc2c(O)nc(Nc3ccc4c(c3)CCC4)nc2O)cc1 | – | Not toxic | 90 | > 128 | – | – | – | –
16 | C=CCc1c(O)nc(Nc2ccc3c(c2)CCC3)[nH]c1=O | 31 | – | – | – | – | – | – | –
17 | Oc1nc(Nc2ccc3c(c2)CCC3)nc(O)c1CCc1ccccc1 | 18 | Not toxic | 68 | 8 (≈ 23 µM) | – | – | – | –
18 | C=CCc1c(O)nc(Nc2ccc3c(c2)CCC3)nc1OC | – | Not toxic | 33 | 128 (≈ 430 µM) | – | > 128 | – | –
19 | C=CCc1c(N)nc(Nc2ccc(C)c(CC)c2)nc1O | – | Not toxic | 32 | 8 (≈ 28.1 µM) | – | 32 | 7.7 | –
20 | O=c1[nH]c(Nc2ccc3c(c2)CCC3)nc(O)c1CCCc1ccccc1 | 3 | – | – | – | – | – | – | –
21 | Nc1nc(Nc2ccc3c(c2)CCC3)nc(O)c1Cc1ccccc1 | – | Not toxic | 17 | > 128 | – | > 128 | > 100 | –
22 | COC(=O)c1ccc(OCCCc2c(O)nc(Nc3ccc4c(c3)CCC4)nc2O)cc1 | – | Not toxic | 74 | 64 (≈ 147 µM) | – | – | – | –

Row | SMILES | IC50 [1] [µM] | Activity [2] | inhibition [3] [%] | MIC ([4]; read-out: MIC) [µg/mL] | Activity [5] | MIC [6] [µg/mL] | IC50 [7] [µM] | MIC [4] [µg/mL]
23 | CCc1cc(Nc2nc(N)c(CCCc3ccccc3)c(O)n2)ccc1C | – | Not toxic | 12 | > 128 | – | > 128 | 7.9 | –
24 | COc1ccc(OCCCc2c(O)nc(Nc3ccc4c(c3)CCC4)nc2O)cc1 | – | Not toxic | 81 | 16 (≈ 39.3 µM) | – | – | – | –
25 | Oc1nc(Nc2ccc3c(c2)CCC3)nc(O)c1CCOc1ccccc1 | – | Not toxic | 74 | 16 (≈ 44 µM) | – | – | – | –
26 | O=[N+]([O-])c1ccc(OCCCc2c(O)nc(Nc3ccc4c(c3)CCC4)nc2O)cc1 | – | Not toxic | 70 | 4 (≈ 9.47 µM) | – | – | – | –
27 | C=CCc1c(Cl)nc(Nc2ccc3c(c2)CCC3)[nH]c1=O | 2.3 | – | – | – | – | – | – | –
28 | Nc1cc(O)nc(Nc2ccc3c(c2)CCC3)n1 | – | Not toxic | 5 | > 128 | – | > 128 | – | –
29 | Nc1ccc(OCCCc2c(O)nc(Nc3ccc4c(c3)CCC4)nc2O)cc1 | – | Not toxic | 83 | > 64 | – | – | – | –
30 | N#Cc1ccc(OCCCc2c(O)nc(Nc3ccc4c(c3)CCC4)nc2O)cc1 | – | Not toxic | 91 | 8 (≈ 19.9 µM) | – | – | – | –
31 | C=CCc1c(O)nc(Nc2ccc(C)c(CC)c2)[nH]c1=O | 7.7 | – | – | – | – | – | – | –
32 | CCCc1cnc(Nc2ccc3c(c2)CCC3)nc1O | – | Not toxic | 7 | > 128 | – | > 128 | – | –
33 | Oc1nc(Nc2ccc3c(c2)CCC3)nc(O)c1CCCCOc1ccccc1 | 14 | Not toxic | 67 | 8 (≈ 20.4 µM) | – | – | – | –
34 | Oc1nc(Nc2ccc3c(c2)CCC3)nc(O)c1Cc1ccccc1 | 37 | Not toxic | 90 | 8 (≈ 24 µM) | – | – | – | –
35 | Oc1nc(Nc2ccc3c(c2)CCC3)nc(O)c1CCCN1CCCCC1 | – | Not toxic | 69 | 128 (≈ 347 µM) | – | – | – | –
36 | CCc1cc(Nc2nc(O)c(CCCc3ccc(C#N)cc3OC)c(O)n2)ccc1C | – | Not toxic | 81 | 16 (≈ 38.2 µM) | – | – | – | –
37 | COc1ccc(OCCCc2c(O)nc(Nc3ccc4c(c3)CCC4)[nH]c2=O)cc1 | 11.6 | – | – | – | – | – | – | –
38 | N#Cc1ccc(OCCCc2c(O)nc(Nc3ccc4c(c3)CCC4)[nH]c2=O)cc1 | 5.6 | – | – | – | – | – | – | –
39 | CCc1cc(Nc2nc(N)c(Cc3ccccc3)c(O)n2)ccc1C | – | Not toxic | 3 | > 128 | – | > 128 | 9.7 | –
40 | C=CCc1c(O)nc(Nc2ccc3c(c2)CCC3)nc1Cl | – | Not toxic | 53 | 1 (≈ 3.31 µM) | – | > 128 | – | –
41 | CCc1cc(Nc2nc(O)c(Cc3ccccc3)c(O)n2)ccc1C | 4 | Not toxic | 94 | 8 (≈ 23.9 µM) | inactive | – | – | –
42 | C=CCCCCc1c(O)nc(Nc2ccc3c(c2)CCC3)nc1O | – | Not toxic | 81 | 16 (≈ 49.2 µM) | – | – | – | –
43 | Oc1nc(Nc2ccc3c(c2)CCC3)nc(O)c1CCCCc1ccccc1 | – | Not toxic | 35 | > 128 | – | – | – | –

From ChEMBL document CHEMBL1138107, “Novel non-nucleobase inhibitors of Staphylococcus aureus DNA polymerase IIIC” (Bioorg Med Chem Lett, 2006)
